Measured values reported in ChEMBL document CHEMBL1275448, “Identification of a novel multidrug efflux pump of Mycobacterium tuberculosis” (2008).
In brackets after ≈: the same amount, converted by molar mass.

Each compound was assayed on Mycolicibacterium smegmatis (assay: Antimicrobial activity against wild-type Mycobacterium smegmatis SMR5 by microplate Alamar blue assay).
Format: functional
In short: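 M. smegmatis SMR5 carried either control plasmid pMS2 or rv0194 expression vector pML655. Cells were grown at 37°C in Middlebrook 7H9 with 0.2% glycerol and 0.05% Tween 80, then tested by microplate Alamar blue assay. MIC was the lowest antibiotic concentration reducing culture viability by ≥90%, read by fluorescence (ex 530/em 590 nm, room temperature).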
Work on CC1(C)S[C@@H]2[C@H](NC(=O)[C@H](N)c3ccccc3)C(=O)N2[C@H]1C(=O)O [AMPICILLIN] yielded an MIC of 125 mg/L (≈ 358 µM).
Compound CN[C@H](CC(C)C)C(=O)N[C@H]1C(=O)N[C@@H](CC(N)=O)C(=O)N[C@H]2C(=O)N[C@H]3C(=O)N[C@H](C(=O)N[C@H](C(=O)O)c4cc(O)cc(O)c4-c4cc3ccc4O)[C@H](O)c3ccc(c(Cl)c3)Oc3cc2cc(c3O[C@@H]2O[C@H](CO)[C@@H](O)[C@H](O)[C@H]2O[C@H]2C[C@](C)(N)[C@H](O)[C@H](C)O2)Oc2ccc(cc2Cl)[C@H]1O [VANCOMYCIN] has an MIC of 1.25 mg/L (≈ 0.863 µM).
CC[C@H]1OC(=O)[C@H](C)[C@@H](O[C@H]2C[C@@](C)(OC)[C@@H](O)[C@H](C)O2)[C@H](C)[C@@H](O[C@@H]2O[C@H](C)C[C@H](N(C)C)[C@H]2O)[C@](C)(O)C[C@@H](C)C(=O)[C@H](C)[C@@H](O)[C@]1(C)O [ERYTHROMYCIN] was tested, and the MIC was 2.5 mg/L (≈ 3.41 µM).
O=C(N[C@H](CO)[C@H](O)c1ccc([N+](=O)[O-])cc1)C(Cl)Cl [CHLORAMPHENICOL] gave an MIC of 32 mg/L (≈ 99 µM).
With CO[C@@H]1[C@@H](OC(N)=O)[C@@H](O)[C@H](Oc2ccc3c(O)c(NC(=O)c4ccc(O)c(CC=C(C)C)c4)c(=O)oc3c2C)OC1(C)C [NOVOBIOCIN] the MIC was 4 mg/L (≈ 6.53 µM).
CN(C)[C@@H]1C(O)=C(C(N)=O)C(=O)[C@@]2(O)C(O)=C3C(=O)c4c(O)cccc4[C@@](C)(O)[C@H]3C[C@@H]12 [TETRACYCLINE] gave an MIC of 0.3 mg/L (≈ 0.675 µM).
